The text below walks through data of ChEMBL document CHEMBL3272107, “Design of potent antagonists of the vasopressor response to arginine-vasopressin” (J Med Chem, 1978).

Test [1] deals with Rattus norvegicus. In words: Antidiuretic activity in iv dosed rat. It is filed as functional, Urine. Summed up: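 Rats under ethanol anesthesia, analogue given intravenously; antidiuretic response measured by previously described method.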
Test [2] concerns Rattus norvegicus. In words: Vasopressor activity in iv dosed phenoxybenzamine treated rat. It is filed as functional. In outline: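 Rats pretreated with phenoxybenzamine, under urethane anesthesia, analogue given intravenously; vasopressor (blood pressure) response measured, antagonism expressed as pA2 by Schild method, pA2 calculated per assay group and reported as mean ± SE with number of assays.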

Test [3] relates to Rattus norvegicus. In words: Antivasopressor activity in iv dosed phenoxybenzamine treated rat assessed as inhibition of arginine-vasopressin-induced effect. It is filed as functional, organism-based. The note with it: read-out: pA2 (converted). Summed up: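 Rats pretreated with phenoxybenzamine and anaesthetised with urethane; pressor response to arginine-vasopressin recorded with and without intravenous analogue. pA2 derived by the Schild method, one pA2 calculated per assay group, reported as mean ± SE across groups, number of assays stated.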

*1 amine or outer side, *2 acyl side, *3 side chain or, on linkers, in order; H or OH if unused. Where a SMILES comes first, the peptide text is derived from it. Bridges are numbered along the chain shown (N, C = ends). X1 = CC(C)(CC(=O)[*:1])S[*:2]

For `COc1ccc(C[C@@H]2NC(=O)[C@@H](N)CSSC[C@@H](C(=O)N3CCC[C@H]3C(=O)N[C@@H](CCCNC(=N)N)C(=O)NCC(N)=O)NC(=O)[C@H](CC(N)=O)NC(=O)[C@H](CCC(N)=O)NC(=O)[C@H](Cc3ccccc3)NC2=O)cc1`, the Activity in test [1] is listed as 386 U/mg; in test [2], 9.7 U/mg. For `COc1ccc(C[C@@H]2NC(=O)[C@@H](N)CSSC[C@@H](C(=O)N3CCC[C@H]3C(=O)N[C@@H](CCCCN)C(=O)NCC(N)=O)NC(=O)[C@H](CC(N)=O)NC(=O)[C@H](CCC(N)=O)NC(=O)[C@H](Cc3ccccc3)NC2=O)cc1`, the Activity in test [1] turned out to be 79 U/mg; in test [2] it was 2.4 U/mg. In test [1], `CC[C@H](C)[C@@H]1NC(=O)[C@H](Cc2ccc(OC)cc2)NC(=O)[C@@H](N)CSSC[C@@H](C(=O)N2CCC[C@H]2C(=O)N[C@@H](CC(C)C)C(=O)NCC(N)=O)NC(=O)[C@H](CC(N)=O)NC(=O)[C@H](CCC(N)=O)NC1=O` returned an Activity of 0.01 U/mg. The molecule `COc1ccc(C[C@@H]2NC(=O)CC(C)(C)SSC[C@@H](C(=O)N3CCC[C@H]3C(=O)N[C@@H](CCCN=C(N)N)C(=O)NCC(N)=O)NC(=O)[C@H](CC(N)=O)NC(=O)[C@H](CCC(N)=O)NC(=O)[C@H](Cc3ccccc3)NC2=O)cc1` (Y(Me)FQNCPRG-NH2; linker N-5 via X1) displayed an Activity in test [1] of 3.5 U/mg. Also, in test [3], the Kb was 11 nM. For `CC1(C)CC(=O)N[C@@H](Cc2ccc(O)cc2)C(=O)N[C@@H](Cc2ccccc2)C(=O)N[C@@H](CCC(N)=O)C(=O)N[C@@H](CC(N)=O)C(=O)N[C@H](C(=O)N2CCC[C@H]2C(=O)N[C@@H](CCCNC(=N)N)C(=O)NCC(N)=O)CSS1` (YFQNCPRG-NH2; linker N-5 via X1), the Activity in test [1] was 42 U/mg.

In the case of `CC[C@H](C)[C@@H]1NC(=O)[C@H](Cc2ccc(O)cc2)NC(=O)CCSSC[C@@H](C(=O)N2CCC[C@H]2C(=O)N[C@@H](CC(C)C)C(=O)NCC(N)=O)NC(=O)[C@H](CC(N)=O)NC(=O)[C@H](CCC(N)=O)NC1=O` [DEMOXYTOCIN], the Activity in test [1] was 19 U/mg; in test [2] it was 1.44 U/mg. For the molecule `N=C(N)NCCC[C@@H](NC(=O)[C@@H]1CCCN1C(=O)[C@@H]1CSSCCC(=O)N[C@@H](Cc2ccc(O)cc2)C(=O)N[C@@H](Cc2ccccc2)C(=O)N[C@@H](CCC(N)=O)C(=O)N[C@@H](CC(N)=O)C(=O)N1)C(=O)NCC(N)=O` [DESMOPRESSIN], the Activity in test [2] came out at 346 U/mg. With `NCCCC[C@H](NC(=O)[C@@H]1CCCN1C(=O)[C@@H]1CSSC[C@H](N)C(=O)N[C@@H](Cc2ccc(O)cc2)C(=O)N[C@@H](Cc2ccccc2)C(=O)N[C@@H](CCC(N)=O)C(=O)N[C@@H](CC(N)=O)C(=O)N1)C(=O)NCC(N)=O` [LYPRESSIN], the Activity in test [1] is recorded as 212 U/mg; in test [2] it was 285 U/mg. In test [1], `CC[C@H](C)[C@@H]1NC(=O)[C@H](Cc2ccc(O)cc2)NC(=O)[C@@H](N)CSSC[C@@H](C(=O)N2CCC[C@H]2C(=O)N[C@@H](CC(C)C)C(=O)NCC(N)=O)NC(=O)[C@H](CC(N)=O)NC(=O)[C@H](CCC(N)=O)NC1=O` [OXYTOCIN] registered an Activity of 4 U/mg. Turning to `N=C(N)NCCC[C@H](NC(=O)[C@@H]1CCCN1C(=O)[C@@H]1CSSC[C@H](N)C(=O)N[C@@H](Cc2ccc(O)cc2)C(=O)N[C@@H](Cc2ccccc2)C(=O)N[C@@H](CCC(N)=O)C(=O)N[C@@H](CC(N)=O)C(=O)N1)C(=O)NCC(N)=O` [VASOPRESSIN], the Activity in test [1] is given as 323 U/mg.
